High-throughput results (PubChem BioAssay)
SENP8 block-1 = blocks human SENP8 cleavage of Nedd8 substrate; Q96LD8; recombinant SENP8, Nedd8 substrate fluorescence; inhibition, % at 20 µM; hit rate 0.64% among 360,000; AID 602440; in the data active = inhibition mostly above about 40%, no sharp cut-off; inactive = mostly below about 27%
Target sequence (Q96LD8 whole entry, looked up): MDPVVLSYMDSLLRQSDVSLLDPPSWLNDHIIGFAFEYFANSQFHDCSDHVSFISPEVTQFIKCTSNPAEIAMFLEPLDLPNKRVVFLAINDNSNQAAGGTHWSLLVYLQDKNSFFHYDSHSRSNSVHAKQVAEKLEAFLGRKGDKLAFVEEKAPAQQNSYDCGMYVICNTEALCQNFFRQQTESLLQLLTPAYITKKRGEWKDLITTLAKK
SENP8 block-2 = SENP8 protease inhibition; hit rate 1.2% among 330,000; AID 2540; inhibition, % at 10 µM; Q96LD8; purified SENP8, Z-RLRGG-aminoluciferin cleavage, luminescence; in the data active = inhibition above about 50%
SENP1 FRET inh = inhibitors of human SENP1 SUMO protease catalytic domain. Q9P0U3. recombinant SENP1 catalytic domain, CyPet-SUMO1-YPet FRET cleavage. inhibition, % at 10 µM. hit rate 0.21% among 360,000;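 active = inhibition at least 30% at 10 µM, raw YFP signal under a set limit, fluorescence ratio 0.5 to 1.5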;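 also: 0% = enzyme with DMSO and 100% = no enzyme wells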
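Material – human SENP1 catalytic domain · Input – SENP1 enzyme, 20 pM final · Compound dosing – single concentration of 10 µM compound, 0.5% DMSO final · Timing – enzyme reaction for 50 min at room temperature, dark · Measured by – FRET fluorescence in CFP and YFP emission channels · Control set – no-enzyme wells low, DMSO-plus-enzyme wells high control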
SENP7 block = blocks the human protease SENP7; Q9BQF6; recombinant SENP7, Z-RLRGG-aminoluciferin luminescence, 40 min; inhibition, % at 5 µM; hit rate 1.5% among 330,000;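 active = inhibition above about 50% at the single test dose, limit read from the data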;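 also: plate controls were DMSO with enzyme for no effect and no enzyme buffer wells for full effect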
Target sequence (Q9BQF6 706-1050 limits assumed): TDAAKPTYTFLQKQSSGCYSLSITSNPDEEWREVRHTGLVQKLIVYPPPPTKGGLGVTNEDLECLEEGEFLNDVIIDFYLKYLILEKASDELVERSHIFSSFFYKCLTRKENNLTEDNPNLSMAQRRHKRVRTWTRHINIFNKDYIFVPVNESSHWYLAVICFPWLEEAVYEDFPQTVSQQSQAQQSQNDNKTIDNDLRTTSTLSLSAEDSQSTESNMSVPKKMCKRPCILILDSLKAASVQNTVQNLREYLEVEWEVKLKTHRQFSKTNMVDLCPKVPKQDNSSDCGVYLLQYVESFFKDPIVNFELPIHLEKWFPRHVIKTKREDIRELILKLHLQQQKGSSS
SENP6 block = inhibitors of human SENP6 protease; inhibition, % at 10 µM; Recombinant SENP6 catalytic domain, aminoluciferin luminescence; hit rate 1.8% among 330,000;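 active = inhibition above about 50% at the single tested dose, limit read from the data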;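 also: plate controls were DMSO wells with enzyme for no effect and DMSO wells lacking enzyme for full effect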
SENP1 conf = SENP1 (human) inhibition, single concentration confirmation | shares compounds with SENP1 FRET inh | recombinant SENP1, CyPet-SUMO1-YPet FRET cleavage | inhibition, % at 10 µM | hit rate 34% among 520 | AID 651678; in the data active = inhibition mostly above about 35%, no sharp cut-off; inactive = mostly below about 32%;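 also: 0% = enzyme with DMSO and 100% = no enzyme control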
SENP1 kinetic = confirmation of human SENP1 SUMO protease inhibitors, kinetic; hit rate 26% among 520; shares compounds with SENP1 FRET inh; AID 651690; recombinant SENP1, CyPet-SUMO1-YPet FRET kinetic cleavage; inhibition, % at 10 µM; in the data active = inhibition mostly above about 32%, no sharp cut-off; inactive = mostly below about 29%;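 also: 0% = DMSO with enzyme and 100% = no enzyme substrate only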
Numbers without * were called inactive; i = inactive; nt = not tested or not shown; ! = repeats disagree. Shown are actives, neighbours in structure and some others; about 2.5% of the full set was active somewhere.

SMILES | SENP8 block-1 | SENP8 block-2 | SENP1 FRET inh | SENP7 block | SENP6 block | SENP1 conf | SENP1 kinetic
CC1Nc2ccc(C(=O)NC3CCCCC3)cc2NC1=O (centres undefined) | -150.1 | -2.0 | 40.7* | 9.9 | -28.1 | 17.1 | 15.7
COc1ccc2c(C)cc3n[nH]c(=S)n3c2c1 | i | -3.1 | -9.6 | -2.9 | -30.6 | nt | nt
COc1ccc(CCN2C(=NC(=O)C(C)C)SC3CS(=O)(=O)CC32)cc1OC (centres undefined) | 23.8 | 1.4 | -0.6 | -6.3 | -14.4 | nt | nt
C/C(=N\NC(=O)c1ccc(O)cc1)c1ccc2c(c1)Nc1ccccc1S2 | 1.6 | -4.7 | 70.5* | -7.7 | 2.2 | 86.4* | 56.1*
c1ccc(CCNc2nc(-c3ccncc3)cs2)cc1 | -144.3 | -5.2 | 2.5 | 9.0 | -21.8 | nt | nt
COc1ccc(O)c(C(=O)c2cc(C#N)c(=O)n(CC3CCCO3)c2)c1 (centres undefined) | -16.4 | 3.1 | 38.9* | 0.3 | -4.5 | 29.8 | 35.8*
Clc1cnc(N/N=C/c2cccs2)c(Cl)c1 | -36.4 | 10.3 | -7.7 | 3.4 | 9.5 | nt | nt
CCCCNc1c(-c2cccnc2)nc2nc(C)cc(C)n12 | -25.6 | nt | 35.8* | nt | nt | 19.4 | 14.8
O=C(Nc1ccc(N2CCOCC2)cc1N1CCOCC1)c1cccc([N+](=O)[O-])c1 | 25.0 | 2.1 | 0.2 | 0.6 | -3.5 | nt | nt
COc1ccc2oc(=O)c(/C(N)=N/NC(=O)c3ccncc3)cc2c1 | -23.3 | 7.0 | 36.6* | 3.9 | -8.5 | 8.1 | 9.1
Cc1nc2ccc(NS(=O)(=O)c3ccc(F)c(F)c3)cc2s1 | 0.7 | 3.9 | 54.0* | 4.8 | 3.9 | 36.5 | 33.2
N#C/C(C(=O)NCCc1ccccc1)=C1/N=C(NC(=O)c2cccs2)c2ccccc21 | -22.3 | 1.3 | 35.7* | 0.8 | -0.5 | -26.6 | 4.6
COc1ccc(Cl)cc1NC(=O)c1cnc2sccn2c1=O | -309.4 | -8.3 | -1.1 | -15.1 | -11.8 | nt | nt
Cc1cc(C)n2c(Nc3c(C)cccc3C)c(-c3cccnc3)nc2n1 | -42.6 | nt | 64.0* | nt | nt | 38.6* | 27.1
Cc1cc(C)n2c(NC3CCCC3)c(-c3cccnc3)nc2n1 | -27.9 | nt | 32.4* | nt | nt | 20.3 | 9.5
N#Cc1c(C(F)(F)F)cc(-c2ccc(Cl)c(Cl)c2)nc1SCCN1CCOCC1 | -71.5 | 2.6 | 37.7* | 8.5 | -1.6 | 26.5 | 23.1
CC1=Nc2ccccc2N=C(N)C1c1ccccc1 (centres undefined) | 26.0 | -5.5 | 35.5* | 11.8 | 8.1 | 11.7 | 9.3
CCOC(=O)c1ccccc1NC(=O)Cc1c(C(=O)O)n(C)c2ccccc12 | 7.5 | 3.9 | -1.3 | 2.8 | -7.1 | nt | nt
Nc1ccc2c(c1)OC1(CCCC1)O2 | 1.1 | 2.1 | -38.5 | 12.3 | 22.5 | nt | nt
Cc1cccc(NC(=O)C(=O)NNC(=O)c2ccc(C(C)(C)C)cc2)c1 | 3.6 | 10.3 | 0.1 | -4.3 | -6.9 | nt | nt
O=C(Nc1cccc(NC(=O)c2cccc(F)c2)n1)c1cccc(F)c1 | 14.4 | -5.5 | -4.4 | -8.4 | -22.1 | nt | nt
CC(OC(=O)c1ccccc1Nc1ccc(SC(F)F)cc1)C(N)=O (centres undefined) | -119.3 | -10.4 | -1.1 | -5.7 | 4.8 | nt | nt
COc1ccc(CCNC(=O)C2CCC(C(C)(C)C)CC2)cc1OC (centres undefined) | 2.3 | -5.0 | -1.5 | 2.7 | -3.9 | nt | nt
COc1c(O)cccc1[C@H](O)C1CCN(CCc2ccc(F)cc2)CC1 | 16.2 | -5.0 | 30.1* | 1.1 | 1.9 | 5.4 | 11.1
O=C1CC(c2ccccc2)Cc2nc3nc(C(F)(F)F)nn3cc21 (centres undefined) | 9.9 | 4.0 | 62.7* | 4.3 | -2.7 | 8.7 | 10.2
SMILES | SENP8 block-1 | SENP8 block-2 | SENP1 FRET inh | SENP7 block | SENP6 block | SENP1 conf | SENP1 kinetic
Cc1[nH]n(-c2cccc3ccccc23)c(=O)c1/C=N/c1sc2c(c1C#N)CCC2 | 13.7 | 3.6 | -3.2 | -1.4 | 6.5 | nt | nt
C/C(=N\NC(=O)c1ccccc1F)c1ccc2c(c1)Nc1ccccc1S2 | 25.7 | -9.8 | 35.1* | 1.1 | -9.1 | 59.8* | 39.3*
CCN1C(=O)c2cccc3c(NC(=O)c4cccc(N5C(=O)CCC5=O)c4)ccc1c23 | 12.7 | 0.0 | 57.8* | 2.1 | -5.9 | 43.5* | 28.4
Nc1nnnn1/N=C/c1cccc(O)c1 | 14.8 | -12.8 | 2.1 | -3.3 | 6.8 | nt | nt
COc1ccccc1N1C(=O)S/C(=C\c2ccc(C)s2)C1=O | 18.9 | -1.1 | 39.8* | -2.7 | 3.3 | 13.2 | 13.8
CC(=O)Nc1ccc2nc(-c3ccccc3)cn2c1 | -386.0 | 9.6 | 4.1 | 1.2 | 1.0 | nt | nt
O=C(Cn1cnc2ccccc21)N/N=C/C(Br)=C/c1ccccc1 | 9.9 | -9.7 | 1.3 | -5.0 | -9.1 | nt | nt
Cc1nc2ccc(NS(=O)(=O)c3ccccc3F)cc2s1 | -13.0 | 1.4 | 54.8* | 9.7 | 1.0 | 29.9 | 38.2*
COc1ccc(N/N=C(/C)c2cnnc(-c3ccccc3)n2)cc1 | 36.2 | 1.1 | 65.9* | 3.2 | 5.4 | 10.0 | 10.2
O=C1C2C(c3ccccc3)C=CC(c3ccccc3)C2C(=O)N1c1ccccn1 (centres undefined) | 12.0 | -8.6 | 40.8* | 0.1 | -22.0 | 53.9* | 45.8*
CC(C)C1C(C#N)=C(N)Oc2n[nH]c(-c3ccccc3)c21 (centres undefined) | 8.5 | -2.4 | 1.4 | -1.0 | 1.4 | nt | nt
O=C(NN1C(=O)C2C(c3ccccc3)C=CC(c3ccccc3)C2C1=O)c1ccccc1 (centres undefined) | 11.0 | -8.6 | 40.6* | -8.7 | -11.0 | 5.5 | 6.0
C/C(=N\N(C)C)C1=C(O)c2ccccc2C1=O | 18.1 | -6.2 | 1.8 | 0.8 | -5.9 | nt | nt
CN1CCN(c2ncnc3c2ncn3[C@H]2CN(Cc3ccc(F)cc3)C[C@@H](CO)O2)CC1 | -2.2 | nt | -0.5 | nt | nt | nt | nt
Brc1cccc(C=Nc2cccc3ncccc23)c1 | 35.6 | 0.1 | 3.8 | 15.2 | 2.0 | nt | nt
O=C(NN1C(=O)C2C(c3ccccc3)C=CC(c3ccccc3)C2C1=O)c1cccc(Br)c1 (centres undefined) | 4.3 | 4.3 | 40.5* | 1.5 | -9.7 | 11.2 | 12.3
O=C(C1=C(Nc2ccccc2)c2ccccc2S(=O)(=O)N1)c1ccccc1 | 27.1 | -8.7 | 48.6* | -1.4 | -19.1 | 21.6 | 24.1
CN1Cc2c(N)cccc2C(c2ccccc2)C1 (centres undefined) | 29.7 | 0.7 | 74.1*! | 6.7 | 5.5 | 67.0* | 44.8*
Cc1cccc(-n2c(=O)c3ccccc3n3c(=S)[nH]nc23)c1C | -2.5 | 46.0 | 2.9 | -7.1 | 33.1 | nt | nt
COc1ccc(-c2n(Cc3ccccc3)c3ccccc3[n+]2Cc2ccccc2)cc1 | 1.3 | 0.1 | -0.4 | 10.4 | -14.2 | nt | nt
